Experimental data of several laboratories.
Each line is one published result; the experiments were not run side by side.

Structure (SMILES)	system	conditions	quantity	result
CN(C)C(=O)c1cc2cnc(Nc3ccc(-c4ccc5c(=O)cc(N6CCOCC6)oc5c4)cc3)nc2n1C1CCCC1.Cl	BALB/c mouse, plasma	intravenous, 2 mg/kg	AUC(0-inf)	2790 ng·h/mL
OCc1ccc(-c2nn(Cc3ccccc3)c3ccccc23)o1	male CD-1 mouse, plasma	oral, 10 mg/kg	AUC(0-t)	218 ng·h/mL
OCc1nc2ccc(NCc3ccc(C(F)(F)F)cc3)cc2[nH]1	male BALB/c mouse, plasma	oral, 10 mg/kg	AUC(0-inf)	2730 ng·h/mL
O=C1CCC(N2Cc3cc(CO)c(F)cc3C2=O)C(=O)N1 (stereo not shown)	male CD-1 mouse, plasma	intravenous, 1 mg/kg	AUC(0-inf)	316 ng·h/mL
COc1cccc2c(N3CCC(CCP(=O)(O)O)CC3)ncnc12	female C57BL/6 mouse, serum	subcutaneous, 50 mg/kg	AUC(0-inf)	18300 ng·h/mL
CC(C)[C@@H](CS(=O)(=O)C(C)C)N1C(=O)[C@@](C)(CC(=O)O)C[C@H](c2cccc(Cl)c2)[C@H]1c1ccc(Cl)cc1	FVB mouse, brain	oral, 20 mg/kg, single dose	AUC(0-inf)	36.3 ng·h/mL
NCc1ccc(-c2nn(Cc3ccncc3)c3ccccc23)o1	male CD-1 mouse, plasma	intraperitoneal, 30 mg/kg	AUC(0-t)	5240 ng·h/mL
C[C@@H]1COCCN1c1cc(=O)n2c(n1)N(Cc1cncc(Cl)c1)[C@H](C(F)(F)F)CC2	C57BL/6 mouse, plasma	intraperitoneal, 10 mg/kg, single dose	AUC(0-inf)	3280 ng·h/mL
COCC(=O)N1CCc2[nH]c3c(Cl)c(Cl)ccc3c2[C@@H]1C	C57BL/6 mouse, blood	oral, 20 mg/kg	AUC(0-inf)	8.24 µM·h
NCc1cc2c(cc1F)C(=O)N(C1CCC(=O)NC1=O)C2 (stereo not shown)	male CD-1 mouse, plasma	oral, 10 mg/kg	AUC(0-inf)	262 ng·h/mL
Cc1nc2ccc(OCc3ccc(C(F)(F)F)cc3)cc2[nH]1	male BALB/c mouse, plasma	oral, 10 mg/kg	AUC(0-inf)	13200 ng·h/mL
O=C1CCC(N2Cc3cc(C4CCN(Cc5ccccc5)CC4)ccc3C2=O)C(=O)N1 (stereo not shown)	male CD-1 mouse, plasma	intravenous, 1 mg/kg	AUC(0-inf)	355 ng·h/mL
CCOC(=O)c1c(NC(=O)CNC(C)C)sc2c1CCCCC2	male mouse, plasma	intraperitoneal, 5 mg/kg, single dose	AUC(0-inf)	311 ng·h/mL
